The source made the active and inactive calls.
Assays:
[1] = biological target: Voltage-gated potassium channel, KQT; KCNQ2(Kv7.2)/KCNQ3(Kv7.3) (Homo sapiens, UniProt O43525+O43526); test: Activation of KCNQ2/KCNQ3 expressed in CHO cells by isotopic efflux assay; type: cell-based
Method in brief: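 86Rb+ flux in K+-channel-expressing cells loaded by culture in 86RbCl, then washed in EBSS. Preincubated with drug (0.01-30 μM in EBSS), then efflux stimulated by submaximal KCl (generally 7-20 mM) with drug still present. Supernatant and SDS lysate counted by Cherenkov. Percent efflux normalized to high-KCl (generally 30-135 mM) maximum. EC50 from eight-point half-log curves; mean of 2-4 determinations ± SEM.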

Mus musculus [2] = test: Anticonvulsant activity against maximal electroshock-induced seizures in CD1 mouse model at 30 mg/kg, po treated 30 mins before electroshock application; type: functional, organism-based; set-up: dose 30 mg/kg
Method in brief: (§1)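 Male CD-1 mice dosed po (10 mL/kg in 5% DMSO/95% of 0.5% HPMC/1% Tween 80) 30 min before corneal electroshock at 50 mA for 0.2 s, with 1% proparacaine in each eye. Latency to hindlimb extension recorded to 0.1 s. No extension within 6 s scored as protected (latency 6 s). Reported as protected/tested (8 per group), or EC50 derived from latency scores.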

Mus musculus [3] = test: Anticonvulsant activity against maximal electroshock-induced seizures in CD1 mouse model at 10 mg/kg, po treated 30 mins before electroshock application; type: functional, organism-based; set-up: dose 10 mg/kg; method in brief: as §1
Rattus norvegicus [4] = test: Anticonvulsant activity in po dosed Sprague-Dawley rat assessed as inhibition of pentylenetetrazole-induced seizure treated 30 mins before PTZ challenge; type: functional, organism-based
Method in brief: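 Male Sprague-Dawley rats received compound po in 0.5% methylcellulose (1 mL/kg) 30 min before PTZ 85 mg/kg sc. Latency to tonic-clonic seizure timed from PTZ injection. No seizure within 15 min scored as protected (latency 15 min). EC50 derived from latency scores.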

Mus musculus [5] = test: Anticonvulsant activity against maximal electroshock-induced seizures in CD1 mouse model at 20 mg/kg, po treated 30 mins before electroshock application; type: functional, organism-based; set-up: dose 20 mg/kg; method in brief: as §1
Rattus norvegicus [6] = test: Antinociceptive activity in formalin-treated Sprague-Dawley rat model assessed as reduction in hind paw flinches at 100 mg/kg, iv measured during 11 to 60 mins of phase 2 flinches; type: functional; set-up: scale not given: the % may be the effect or the level left
Method in brief: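 Formalin test in male Sprague-Dawley rats fitted with a 0.5 g metal band on the right hind paw. Rats received 50 μL of 2.5% formalin sc into the dorsal right hind paw and were placed unrestrained over an electromagnetic detector. Flinches were counted for 60 min, with phase II defined as 11-60 min.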

Rattus norvegicus [7] = test: Analgesic activity in Sprague-Dawley rat assessed as reduction of spinal nerve ligation-induced allodynia score at 100 mg/kg, iv; type: functional; set-up: scale not given: the % may be the effect or the level left
Method in brief: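 L5 spinal nerve ligation (4.0 silk, distal to DRG, halothane anesthesia) in male Sprague-Dawley rats, with 2-3 weeks recovery. Tactile allodynia read as von Frey paw withdrawal threshold on a wire mesh floor, capped at 15 g. Baseline measured right before dosing; behaviour tested 1 and 2 h after administration.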

Mus musculus [8] = test: Anticonvulsant activity against maximal electroshock-induced seizures in CD1 mouse model at 30 mg/kg, ip treated 15 mins before electroshock application; type: functional, organism-based; set-up: dose 30 mg/kg
Method in brief: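 Male CD-1 mice dosed ip at 30 mg/kg (10 mL/kg in 5% DMSO/95% of 0.5% HPMC/1% Tween 80) 15 min before corneal electroshock (50 mA, 0.2 s, 1% proparacaine in eyes). Hindlimb extension latency measured; no extension by 6 s counted as protected. Reported as protected/tested out of 8 mice.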

Rattus norvegicus [9] = test: Antinociceptive activity in formalin-treated Sprague-Dawley rat model assessed as reduction in hind paw flinches at 17 mg/kg, po measured during 11 to 60 mins of phase 2 flinches; type: functional; set-up: scale not given: the % may be the effect or the level left
Method in brief: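 Male Sprague-Dawley rats dosed po in 0.5% methylcellulose 1 h before assay. A 0.5 g metal band was glued to the right hind paw 1 h beforehand. 2.5% formalin (50 μL) was injected sc into the dorsal right hind paw. An electromagnetic detector counted flinches for 60 min; phase II is 11-60 min post-injection.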

Rattus norvegicus [10] = test: Analgesic activity in Sprague-Dawley rat assessed as reduction of spinal nerve ligation-induced allodynia score at 10 mg/kg, po; type: functional; set-up: scale not given: the % may be the effect or the level left
Method in brief: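 Male Sprague-Dawley rats; L5 spinal nerve tightly ligated with 4.0 silk distal to the DRG under halothane, then 2-3 weeks recovery. Dosed po in 0.5% methylcellulose. Von Frey tactile withdrawal thresholds measured on a wire mesh floor, top threshold 15 g. Baseline taken just before dosing; testing at 1 and 2 h post-dose.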

Voltage-gated potassium channel, KQT; KCNQ2(Kv7.2)/KCNQ3(Kv7.3), sequence (O43526 whole entry): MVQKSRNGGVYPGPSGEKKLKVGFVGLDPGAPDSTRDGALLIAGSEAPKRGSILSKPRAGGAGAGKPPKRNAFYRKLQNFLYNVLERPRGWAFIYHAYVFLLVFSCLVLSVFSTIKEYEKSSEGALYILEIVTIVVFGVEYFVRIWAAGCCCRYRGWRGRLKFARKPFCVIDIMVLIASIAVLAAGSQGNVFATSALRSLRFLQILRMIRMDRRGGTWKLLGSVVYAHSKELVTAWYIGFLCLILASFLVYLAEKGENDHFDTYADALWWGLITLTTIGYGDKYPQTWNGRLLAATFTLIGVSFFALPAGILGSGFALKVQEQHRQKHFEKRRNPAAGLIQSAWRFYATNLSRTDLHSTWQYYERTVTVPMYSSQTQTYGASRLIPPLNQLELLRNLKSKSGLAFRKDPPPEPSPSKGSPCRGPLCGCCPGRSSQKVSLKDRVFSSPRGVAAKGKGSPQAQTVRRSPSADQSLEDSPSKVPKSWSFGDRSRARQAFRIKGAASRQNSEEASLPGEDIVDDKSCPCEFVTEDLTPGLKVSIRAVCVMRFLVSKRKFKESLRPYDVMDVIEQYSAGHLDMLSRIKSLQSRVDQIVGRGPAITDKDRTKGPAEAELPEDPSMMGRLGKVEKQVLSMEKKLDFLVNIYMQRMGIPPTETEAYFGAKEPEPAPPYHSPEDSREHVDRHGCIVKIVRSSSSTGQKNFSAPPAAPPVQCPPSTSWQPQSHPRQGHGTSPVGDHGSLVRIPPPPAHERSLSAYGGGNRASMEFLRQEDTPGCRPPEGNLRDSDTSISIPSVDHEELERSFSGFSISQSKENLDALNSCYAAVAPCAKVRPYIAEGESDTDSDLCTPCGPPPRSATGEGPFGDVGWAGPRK
Voltage-gated potassium channel, KQT; KCNQ2(Kv7.2)/KCNQ3(Kv7.3), sequence (O43525 whole entry): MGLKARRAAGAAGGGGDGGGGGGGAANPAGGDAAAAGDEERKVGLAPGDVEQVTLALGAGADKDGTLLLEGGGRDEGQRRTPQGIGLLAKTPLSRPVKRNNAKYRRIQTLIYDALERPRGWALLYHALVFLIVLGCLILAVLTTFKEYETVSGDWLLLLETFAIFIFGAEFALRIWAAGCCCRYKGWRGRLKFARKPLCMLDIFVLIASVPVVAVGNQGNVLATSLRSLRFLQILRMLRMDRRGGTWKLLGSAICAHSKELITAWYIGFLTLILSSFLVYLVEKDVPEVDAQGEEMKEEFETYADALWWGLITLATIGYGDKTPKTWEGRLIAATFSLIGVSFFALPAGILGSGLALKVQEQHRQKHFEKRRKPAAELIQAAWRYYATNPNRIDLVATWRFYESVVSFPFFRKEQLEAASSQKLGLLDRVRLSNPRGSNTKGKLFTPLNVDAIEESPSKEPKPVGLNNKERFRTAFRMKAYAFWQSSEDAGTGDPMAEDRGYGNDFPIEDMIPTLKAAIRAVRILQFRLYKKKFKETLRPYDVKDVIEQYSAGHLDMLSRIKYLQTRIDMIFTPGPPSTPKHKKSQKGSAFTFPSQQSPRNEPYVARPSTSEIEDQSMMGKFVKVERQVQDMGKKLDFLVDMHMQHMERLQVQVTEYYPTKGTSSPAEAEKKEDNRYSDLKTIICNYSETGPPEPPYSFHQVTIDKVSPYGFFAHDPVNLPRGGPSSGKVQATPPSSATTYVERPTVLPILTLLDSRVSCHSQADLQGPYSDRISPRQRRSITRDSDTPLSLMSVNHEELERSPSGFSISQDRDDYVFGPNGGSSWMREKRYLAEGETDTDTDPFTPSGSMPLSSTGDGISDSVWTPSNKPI

Cn1/c(=N/NC(=O)C23CC4CC(CC(C4)C2)C3)sc2cc(F)cc(F)c21
EC50 [1]: 160 nM

Cn1/c(=N/NC(=O)c2ccc(F)cc2)sc2cc(OC(F)(F)F)ccc21
EC50 [1]: 44 nM

Cn1/c(=N/NC(=O)C23CC4CC(CC(C4)C2)C3)sc2cc(C(F)(F)F)ccc21
EC50 [1]: 160 nM | Activity (Mus musculus [2]): inactive

Cn1/c(=N/NC(=O)C23CC4CC(CC(C4)C2)C3)sc2cc(F)c(F)cc21
EC50 [1]: 21 nM

Cn1/c(=N/NC(=O)OC2CCCC2)sc2cc(OC(F)(F)F)ccc21
EC50 [1]: 29 nM

Cn1/c(=N/NC(=O)C23CC4CC(CC(C4)C2)C3)sc2cc(F)ccc21
EC50 [1]: 28 nM | Activity (Mus musculus [2]): inactive

Cn1/c(=N/NC(=O)C23CC4CC(CC(C4)C2)C3)sc2cccc(F)c21
EC50 [1]: 380 nM

Cn1/c(=N/NC(=O)C23CC4CC(CC(C4)C2)C3)sc2ccc(C(F)(F)F)cc21
EC50 [1]: 53 nM | Activity (Mus musculus [2]): inactive

Cn1/c(=N/NC(=O)C2CCOC2)sc2cc(OC(F)(F)F)ccc21 (centres undefined)
EC50 [1]: 6730 nM

Cn1/c(=N/NC(=O)C23CC4CC(CC(C4)C2)C3)sc2ccccc21
EC50 [1]: 27 nM

Cn1/c(=N/NC(=O)C23CC4CC(CC(C4)C2)C3)sc2cccc(C(F)(F)F)c21
EC50 [1]: 91 nM

Cn1/c(=N/NC(=O)C23CC4CC(CC(C4)C2)C3)sc2c(C(F)(F)F)cccc21
EC50 [1]: 2080 nM

Cn1/c(=N/NC(=O)C(C)(C)C)sc2cc(OC(F)(F)F)ccc21
EC50 [1]: 710 nM | Activity (Mus musculus [3]): inactive | EC50 (Rattus norvegicus [4]): 3.8 mg/kg

Cn1/c(=N/NC(=O)C23CC4CC(CC(C4)C2)C3)sc2c(F)cccc21
EC50 [1]: 98 nM | Activity (Mus musculus [5]): inactive

Cn1/c(=N/NC(=O)C2CCCC2)sc2cc(OC(F)(F)F)ccc21
EC50 [1]: 62 nM | Activity (Mus musculus [5]): inactive

Cn1/c(=N/NC(=O)OC(C)(C)C)sc2cc(OC(F)(F)F)ccc21
EC50 [1]: 23 nM | Activity (Mus musculus [3]): Active

Cn1/c(=N/NC(=O)C2CCCO2)sc2cc(OC(F)(F)F)ccc21 (centres undefined)
EC50 [1]: 5570 nM

Cn1/c(=N/NC(=O)C2CCCCC2)sc2cc(OC(F)(F)F)ccc21
EC50 [1]: 28 nM

CN(/N=c1\sc2ccccc2n1C)C(=O)C12CC3CC(CC(C3)C1)C2
EC50 [1]: > 10000 nM

CCn1/c(=N/NC(=O)C23CC4CC(CC(C4)C2)C3)sc2ccccc21
EC50 [1]: 570 nM

Cn1/c(=N/NC(=O)C23CC4CC(CC(C4)C2)C3)oc2ccccc21
EC50 [1]: 2700 nM

NCC1(CC(=O)O)CCCCC1 [GABAPENTIN]
Activity (Rattus norvegicus [6]): 61% | Activity (Rattus norvegicus [7]): 70%

Cn1/c(=N/NC(=O)C23CC4CC(CC(C4)C2)C3)sc2cc(OC(F)(F)F)ccc21
EC50 [1]: 25 nM | Activity (Mus musculus [8]): Active

Cn1/c(=N/NC(=O)c2ccco2)sc2cc(OC(F)(F)F)ccc21
EC50 [1]: 500 nM

Cn1/c(=N/NC(=O)c2cccc(F)c2)sc2cc(OC(F)(F)F)ccc21
EC50 [1]: 100 nM

CCOC(=O)Nc1ccc(NCc2ccc(F)cc2)cc1N [EZOGABINE]
Activity (Rattus norvegicus [9]): 49% | Activity (Rattus norvegicus [10]): 0%

CC(=O)N/N=c1\sc2cc(OC(F)(F)F)ccc2n1C
EC50 [1]: > 10000 nM

Cn1/c(=N/NC(=O)c2ccccc2)sc2cc(OC(F)(F)F)ccc21
EC50 [1]: 260 nM

Reference: ChEMBL document CHEMBL1157731, “Novel KCNQ2/Q3 agonists as potential therapeutics for epilepsy and neuropathic pain” (J Med Chem, 2010)
